Data published in ChEMBL document CHEMBL3779881, “Property Focused Structure-Based Optimization of Small Molecule Inhibitors of the Protein-Protein Interaction between Menin and Mixed Lineage Leukemia (MLL)” (J Med Chem, 2016).
Values belong to the compound of their own block, whether it stands above or below them. The source made the active and inactive calls. The rule behind the calls is not given here.

Columns and labels:
[1] = Half life in CD-1 mouse liver microsomes at 1 uM after 3 to 60 mins by LC-MS/MS analysis; type: ADME
[2] = Growth inhibition of Hoxa9/Meis1 transformed mouse bone marrow cells after 7 days by MTT assay; type: functional; settings: Bone marrow cell, 168 h
[3] = Growth inhibition of MLL-AF9 transformed mouse bone marrow cells after 7 days by MTT assay; type: functional; settings: Bone marrow cell, 168 h
[4] = system: Bone marrow cell; assay: Selectivity index, ratio of GI50 for Hoxa9/Meis1 transformed mouse bone marrow cells to GI50 for MLL-AF9 transformed mouse bone marrow cells; type: functional
[5] = molecular target: Menin/Histone-lysine N-methyltransferase MLL (Homo sapiens, UniProt O00255); assay: Inhibition of menin-MLL interaction (unknown origin) after 1 hr by fluorescence polarization assay; type: protein assay
[6] = Efflux ratio of apparent permeability from […] side in human Caco2 cells at 10 uM after 2 hrs by LC-MS/MS analysis; type: ADME, cell-based; settings: caco-2, 2 h
[7] = system: Mus musculus; assay: Cmax in C57BL/6 mouse plasma at 30 mg/kg, po after 8 hrs by LC-MS/MS analysis; type: ADME, organism-based; design: dose 30 mg/kg, route oral; settings: in vivo
Summary of the method: (§1)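 Female C57BL/6 mice dosed iv at 15 mg/kg or orally at 30 mg/kg in 25% DMSO/25% PEG-400/50% PBS (v/v). Serial 50 μL blood samples collected over 24 h (8 h in one experiment), spun to plasma; concentrations by validated LC-MS/MS in positive-ion MRM mode; parameters from noncompartmental analysis.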

[8] = system: Mus musculus; assay: AUC in C57BL/6 mouse at 15 mg/kg, iv after 8 hrs by LC-MS/MS analysis; type: ADME, organism-based; design: time < 8 hr, dose 15 mg/kg, route intravenous; settings: in vivo; summary of the method: as §1
[9] = Clearance in C57BL/6 mouse at 15 mg/kg, iv after 8 hrs by LC-MS/MS analysis; type: ADME, organism-based; settings: in vivo; summary of the method: as §1
[10] = system: Mus musculus; assay: Oral bioavailability in C57BL/6 mouse at 30 mg/kg after 8 hrs by LC-MS/MS analysis; type: ADME, organism-based; settings: in vivo; summary of the method: as §1
[11] = system: Mus musculus; assay: AUC in C57BL/6 mouse at 30 mg/kg, po after 8 hrs by LC-MS/MS analysis; type: ADME, organism-based; design: dose 30 mg/kg, time < 8 hr, route oral; settings: in vivo; summary of the method: as §1
[12] = system: Mus musculus; assay: Tmax in C57BL/6 mouse plasma at 30 mg/kg, po after 8 hrs by LC-MS/MS analysis; type: ADME, organism-based; settings: in vivo; summary of the method: as §1
[13] = system: Mus musculus; assay: Half life in C57BL/6 mouse at 15 mg/kg, iv after 8 hrs by LC-MS/MS analysis; type: ADME, organism-based; settings: in vivo; summary of the method: as §1
[14] = system: Mus musculus; assay: Volume of distribution at steady state in C57BL/6 mouse at 15 mg/kg, iv after 8 hrs by LC-MS/MS analysis; type: ADME, organism-based; settings: in vivo; summary of the method: as §1
[15] = molecular target: T1, Menin/Histone-lysine N-methyltransferase 2A (Mus musculus) (UniProt O88559+P55200); assay: Inhibition of menin-MLL interaction in MLL-AF9 transformed mouse bone marrow cells assessed as induction of cell differentiation measured as decreased nuclei to cytoplasm ratio at 0.5 uM after 7 days by Cytospin/Wright-Giemsa staining assay
Summary of the method: (§2)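 MLL-AF9 transduced mouse bone marrow cells seeded at 3×10^5/mL, treated with compound or 0.25% DMSO at 37 °C, 5% CO2 for 7 days; cytospins stained with Wright–Giemsa and scored for morphology.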

[16] = system: Mus musculus; assay: Tmax in C57BL/6 mouse plasma at 30 mg/kg, po after 24 hrs by LC-MS/MS analysis; type: ADME, organism-based; settings: in vivo; summary of the method: as §1
[17] = system: Mus musculus; assay: Cmax in C57BL/6 mouse plasma at 30 mg/kg, po after 24 hrs by LC-MS/MS analysis; type: ADME, organism-based; design: dose 30 mg/kg, route oral; settings: in vivo; summary of the method: as §1
[18] = system: Mus musculus; assay: Volume of distribution at steady state in C57BL/6 mouse at 15 mg/kg, iv after 24 hrs by LC-MS/MS analysis; type: ADME, organism-based; settings: in vivo; summary of the method: as §1
[19] = system: Mus musculus; assay: AUC in C57BL/6 mouse at 15 mg/kg, iv after 24 hrs by LC-MS/MS analysis; type: ADME, organism-based; design: dose 15 mg/kg, time < 24 hr, route intravenous; settings: in vivo; summary of the method: as §1
[20] = molecular target: T1, Menin/Histone-lysine N-methyltransferase 2A (Mus musculus); assay: Inhibition of menin-MLL interaction in MLL-AF9 transformed mouse bone marrow cells assessed as induction of cell differentiation measured as upregulation of Itgam expression level at 0.12 to 0.5 uM after 6 days by qRT-PCR analysis
Summary of the method: (§3)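 MLL-AF9 transformed murine bone marrow cells treated 6 days, then qRT-PCR. Hoxa9 and Meis1 normalised to β-actin; Itgam normalised to 18S rRNA; each referenced to DMSO-treated cells; mean ± SD, n = 2.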

[21] = molecular target: T1, Menin/Histone-lysine N-methyltransferase 2A (Mus musculus); assay: Inhibition of menin-MLL interaction in MLL-AF9 transformed mouse bone marrow cells assessed as induction of cell differentiation measured as multilobed nuclei at 0.5 uM after 7 days by Cytospin/Wright-Giemsa staining assay; summary of the method: as §2
[22] = system: Mus musculus; assay: Half life in C57BL/6 mouse at 15 mg/kg, iv after 24 hrs by LC-MS/MS analysis; type: ADME, organism-based; settings: in vivo; summary of the method: as §1
[23] = system: Mus musculus; assay: Oral bioavailability in C57BL/6 mouse at 30 mg/kg after 24 hrs by LC-MS/MS analysis; type: ADME, organism-based; settings: in vivo; summary of the method: as §1
[24] = system: HL-60; assay: Growth inhibition of human HL60 after 7 days by MTT assay; type: functional; settings: HL-60, 168 h
Summary of the method: (§4)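 Cells in RPMI-1640/10% FBS/pen-strep/NEAA, seeded at 1×10^5/mL (MOLM-13, MV4;11) or 2×10^5/mL (HL-60), treated with compound or 0.25% DMSO for 7 days at 37 °C. Medium changed on day 4 with cell density reset and compound resupplied. MTT absorbance read at 570 nm; 2–3 experiments in quadruplicate, mean ± SD.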

[25] = molecular target: T1, Menin/Histone-lysine N-methyltransferase 2A (Mus musculus); assay: Inhibition of menin-MLL interaction in MLL-AF9 transformed mouse bone marrow cells assessed as downregulation of Meis1 expression level at 0.12 to 0.5 uM after 6 days by qRT-PCR analysis; summary of the method: as §3
[26] = system: MOLM-13; assay: Growth inhibition of human MOLM13 after 7 days by MTT assay; type: functional; settings: MOLM-13, 168 h; summary of the method: as §4
[27] = system: Plasma; assay: Drug metabolism in C57BL/6 mouse plasma assessed as glucuronidation at 15 mg/kg, iv after 24 hrs by LC-MS/MS analysis; type: ADME, organism-based; settings: in vivo
Summary of the method: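 Female C57BL/6 mice given 15 mg/kg iv in 25% DMSO/25% PEG-400/50% PBS; serial plasma samples analysed by the same LC-MS/MS procedure as the PK work to detect glucuronide conjugates.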

[28] = system: MV4-11; assay: Antitumor activity against human MV4-11 cells xenografted in CB17 SCID mouse assessed as tumor growth inhibition at 45 mg/kg, ip qd administered for 2 weeks; type: functional; settings: MV4-11, ip, 336 h, read-out: TGI
Summary of the method: (§5)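 MV4;11 cells in serum-free medium mixed 1:1 with Matrigel; 5×10^6 cells injected subcutaneously into the right flank of female mice aged 4–6 weeks. Dosing began at ~100 mm³ tumours; mice randomised, once-daily ip injections of vehicle or compound for 2 weeks.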

[29] = system: Mus musculus; assay: AUC in C57BL/6 mouse at 30 mg/kg, po after 24 hrs by LC-MS/MS analysis; type: ADME, organism-based; design: time < 24 hr, dose 30 mg/kg, route oral; settings: in vivo; summary of the method: as §1
[30] = molecular target: T1, Menin/Histone-lysine N-methyltransferase 2A (Mus musculus); assay: Inhibition of menin-MLL interaction in MLL-AF9 transformed mouse bone marrow cells assessed as induction of cell differentiation measured as highly vacuolated cytoplasm at 0.5 uM after 7 days by Cytospin/Wright-Giemsa staining assay; summary of the method: as §2
[31] = system: Mus musculus; assay: Toxicity in CB17 SCID mouse xenografted with human MV4-11 cells assessed as reduction in body weight at 45 mg/kg, ip qd administered for 2 weeks; type: organism-based; design: scale not given: the % may be the effect or the level left; settings: in vivo, 336 h; summary of the method: as §5
[32] = Clearance in C57BL/6 mouse at 15 mg/kg, iv after 24 hrs by LC-MS/MS analysis; type: ADME, organism-based; settings: in vivo; summary of the method: as §1
[33] = molecular target: T1, Menin/Histone-lysine N-methyltransferase 2A (Mus musculus); assay: Inhibition of menin-MLL interaction in MLL-AF9 transformed mouse bone marrow cells assessed as downregulation of Hoxa9 expression level at 100 nM after 6 days by qRT-PCR analysis; summary of the method: as §3
[34] = system: MV4-11; assay: Growth inhibition of human MV4-11 after 7 days by MTT assay; type: functional; settings: MV4-11, 168 h; summary of the method: as §4
[35] = molecular target: T2, Menin (Homo sapiens, UniProt O00255); assay: Binding affinity to menin (unknown origin)
T2 sequence (O00255 whole entry): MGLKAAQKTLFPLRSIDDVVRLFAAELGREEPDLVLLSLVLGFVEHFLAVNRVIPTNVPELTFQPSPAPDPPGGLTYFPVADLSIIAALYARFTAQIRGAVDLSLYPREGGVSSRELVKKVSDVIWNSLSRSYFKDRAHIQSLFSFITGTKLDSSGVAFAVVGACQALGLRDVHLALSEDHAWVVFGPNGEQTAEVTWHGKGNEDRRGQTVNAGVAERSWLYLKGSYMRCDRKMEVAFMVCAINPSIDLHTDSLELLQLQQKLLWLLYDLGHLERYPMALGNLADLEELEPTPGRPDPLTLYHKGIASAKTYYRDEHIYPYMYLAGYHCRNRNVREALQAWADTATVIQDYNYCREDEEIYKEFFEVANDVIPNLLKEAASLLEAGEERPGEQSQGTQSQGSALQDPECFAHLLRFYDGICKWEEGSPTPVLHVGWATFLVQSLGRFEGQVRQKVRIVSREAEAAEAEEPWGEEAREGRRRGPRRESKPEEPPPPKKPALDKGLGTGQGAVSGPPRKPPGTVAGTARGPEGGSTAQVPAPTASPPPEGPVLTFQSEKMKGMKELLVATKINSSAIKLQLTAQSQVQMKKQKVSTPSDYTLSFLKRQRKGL

T1 sequence (O88559 whole entry, looked up): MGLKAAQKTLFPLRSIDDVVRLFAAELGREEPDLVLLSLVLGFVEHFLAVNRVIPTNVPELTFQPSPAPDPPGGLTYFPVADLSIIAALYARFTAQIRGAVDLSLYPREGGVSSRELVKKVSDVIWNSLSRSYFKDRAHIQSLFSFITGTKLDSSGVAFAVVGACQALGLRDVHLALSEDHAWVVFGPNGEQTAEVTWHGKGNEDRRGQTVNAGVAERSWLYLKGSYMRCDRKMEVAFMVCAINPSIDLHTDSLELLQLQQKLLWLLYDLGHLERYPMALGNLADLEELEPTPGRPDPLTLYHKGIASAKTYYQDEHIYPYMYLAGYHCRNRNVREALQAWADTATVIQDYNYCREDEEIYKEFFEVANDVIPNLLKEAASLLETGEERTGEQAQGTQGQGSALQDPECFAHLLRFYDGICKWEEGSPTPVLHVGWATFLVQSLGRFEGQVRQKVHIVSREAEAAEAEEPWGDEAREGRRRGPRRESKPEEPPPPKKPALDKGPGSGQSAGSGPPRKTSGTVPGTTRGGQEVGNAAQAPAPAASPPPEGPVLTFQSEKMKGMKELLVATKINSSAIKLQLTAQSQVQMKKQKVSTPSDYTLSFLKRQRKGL
T1 sequence (P55200 whole entry, looked up): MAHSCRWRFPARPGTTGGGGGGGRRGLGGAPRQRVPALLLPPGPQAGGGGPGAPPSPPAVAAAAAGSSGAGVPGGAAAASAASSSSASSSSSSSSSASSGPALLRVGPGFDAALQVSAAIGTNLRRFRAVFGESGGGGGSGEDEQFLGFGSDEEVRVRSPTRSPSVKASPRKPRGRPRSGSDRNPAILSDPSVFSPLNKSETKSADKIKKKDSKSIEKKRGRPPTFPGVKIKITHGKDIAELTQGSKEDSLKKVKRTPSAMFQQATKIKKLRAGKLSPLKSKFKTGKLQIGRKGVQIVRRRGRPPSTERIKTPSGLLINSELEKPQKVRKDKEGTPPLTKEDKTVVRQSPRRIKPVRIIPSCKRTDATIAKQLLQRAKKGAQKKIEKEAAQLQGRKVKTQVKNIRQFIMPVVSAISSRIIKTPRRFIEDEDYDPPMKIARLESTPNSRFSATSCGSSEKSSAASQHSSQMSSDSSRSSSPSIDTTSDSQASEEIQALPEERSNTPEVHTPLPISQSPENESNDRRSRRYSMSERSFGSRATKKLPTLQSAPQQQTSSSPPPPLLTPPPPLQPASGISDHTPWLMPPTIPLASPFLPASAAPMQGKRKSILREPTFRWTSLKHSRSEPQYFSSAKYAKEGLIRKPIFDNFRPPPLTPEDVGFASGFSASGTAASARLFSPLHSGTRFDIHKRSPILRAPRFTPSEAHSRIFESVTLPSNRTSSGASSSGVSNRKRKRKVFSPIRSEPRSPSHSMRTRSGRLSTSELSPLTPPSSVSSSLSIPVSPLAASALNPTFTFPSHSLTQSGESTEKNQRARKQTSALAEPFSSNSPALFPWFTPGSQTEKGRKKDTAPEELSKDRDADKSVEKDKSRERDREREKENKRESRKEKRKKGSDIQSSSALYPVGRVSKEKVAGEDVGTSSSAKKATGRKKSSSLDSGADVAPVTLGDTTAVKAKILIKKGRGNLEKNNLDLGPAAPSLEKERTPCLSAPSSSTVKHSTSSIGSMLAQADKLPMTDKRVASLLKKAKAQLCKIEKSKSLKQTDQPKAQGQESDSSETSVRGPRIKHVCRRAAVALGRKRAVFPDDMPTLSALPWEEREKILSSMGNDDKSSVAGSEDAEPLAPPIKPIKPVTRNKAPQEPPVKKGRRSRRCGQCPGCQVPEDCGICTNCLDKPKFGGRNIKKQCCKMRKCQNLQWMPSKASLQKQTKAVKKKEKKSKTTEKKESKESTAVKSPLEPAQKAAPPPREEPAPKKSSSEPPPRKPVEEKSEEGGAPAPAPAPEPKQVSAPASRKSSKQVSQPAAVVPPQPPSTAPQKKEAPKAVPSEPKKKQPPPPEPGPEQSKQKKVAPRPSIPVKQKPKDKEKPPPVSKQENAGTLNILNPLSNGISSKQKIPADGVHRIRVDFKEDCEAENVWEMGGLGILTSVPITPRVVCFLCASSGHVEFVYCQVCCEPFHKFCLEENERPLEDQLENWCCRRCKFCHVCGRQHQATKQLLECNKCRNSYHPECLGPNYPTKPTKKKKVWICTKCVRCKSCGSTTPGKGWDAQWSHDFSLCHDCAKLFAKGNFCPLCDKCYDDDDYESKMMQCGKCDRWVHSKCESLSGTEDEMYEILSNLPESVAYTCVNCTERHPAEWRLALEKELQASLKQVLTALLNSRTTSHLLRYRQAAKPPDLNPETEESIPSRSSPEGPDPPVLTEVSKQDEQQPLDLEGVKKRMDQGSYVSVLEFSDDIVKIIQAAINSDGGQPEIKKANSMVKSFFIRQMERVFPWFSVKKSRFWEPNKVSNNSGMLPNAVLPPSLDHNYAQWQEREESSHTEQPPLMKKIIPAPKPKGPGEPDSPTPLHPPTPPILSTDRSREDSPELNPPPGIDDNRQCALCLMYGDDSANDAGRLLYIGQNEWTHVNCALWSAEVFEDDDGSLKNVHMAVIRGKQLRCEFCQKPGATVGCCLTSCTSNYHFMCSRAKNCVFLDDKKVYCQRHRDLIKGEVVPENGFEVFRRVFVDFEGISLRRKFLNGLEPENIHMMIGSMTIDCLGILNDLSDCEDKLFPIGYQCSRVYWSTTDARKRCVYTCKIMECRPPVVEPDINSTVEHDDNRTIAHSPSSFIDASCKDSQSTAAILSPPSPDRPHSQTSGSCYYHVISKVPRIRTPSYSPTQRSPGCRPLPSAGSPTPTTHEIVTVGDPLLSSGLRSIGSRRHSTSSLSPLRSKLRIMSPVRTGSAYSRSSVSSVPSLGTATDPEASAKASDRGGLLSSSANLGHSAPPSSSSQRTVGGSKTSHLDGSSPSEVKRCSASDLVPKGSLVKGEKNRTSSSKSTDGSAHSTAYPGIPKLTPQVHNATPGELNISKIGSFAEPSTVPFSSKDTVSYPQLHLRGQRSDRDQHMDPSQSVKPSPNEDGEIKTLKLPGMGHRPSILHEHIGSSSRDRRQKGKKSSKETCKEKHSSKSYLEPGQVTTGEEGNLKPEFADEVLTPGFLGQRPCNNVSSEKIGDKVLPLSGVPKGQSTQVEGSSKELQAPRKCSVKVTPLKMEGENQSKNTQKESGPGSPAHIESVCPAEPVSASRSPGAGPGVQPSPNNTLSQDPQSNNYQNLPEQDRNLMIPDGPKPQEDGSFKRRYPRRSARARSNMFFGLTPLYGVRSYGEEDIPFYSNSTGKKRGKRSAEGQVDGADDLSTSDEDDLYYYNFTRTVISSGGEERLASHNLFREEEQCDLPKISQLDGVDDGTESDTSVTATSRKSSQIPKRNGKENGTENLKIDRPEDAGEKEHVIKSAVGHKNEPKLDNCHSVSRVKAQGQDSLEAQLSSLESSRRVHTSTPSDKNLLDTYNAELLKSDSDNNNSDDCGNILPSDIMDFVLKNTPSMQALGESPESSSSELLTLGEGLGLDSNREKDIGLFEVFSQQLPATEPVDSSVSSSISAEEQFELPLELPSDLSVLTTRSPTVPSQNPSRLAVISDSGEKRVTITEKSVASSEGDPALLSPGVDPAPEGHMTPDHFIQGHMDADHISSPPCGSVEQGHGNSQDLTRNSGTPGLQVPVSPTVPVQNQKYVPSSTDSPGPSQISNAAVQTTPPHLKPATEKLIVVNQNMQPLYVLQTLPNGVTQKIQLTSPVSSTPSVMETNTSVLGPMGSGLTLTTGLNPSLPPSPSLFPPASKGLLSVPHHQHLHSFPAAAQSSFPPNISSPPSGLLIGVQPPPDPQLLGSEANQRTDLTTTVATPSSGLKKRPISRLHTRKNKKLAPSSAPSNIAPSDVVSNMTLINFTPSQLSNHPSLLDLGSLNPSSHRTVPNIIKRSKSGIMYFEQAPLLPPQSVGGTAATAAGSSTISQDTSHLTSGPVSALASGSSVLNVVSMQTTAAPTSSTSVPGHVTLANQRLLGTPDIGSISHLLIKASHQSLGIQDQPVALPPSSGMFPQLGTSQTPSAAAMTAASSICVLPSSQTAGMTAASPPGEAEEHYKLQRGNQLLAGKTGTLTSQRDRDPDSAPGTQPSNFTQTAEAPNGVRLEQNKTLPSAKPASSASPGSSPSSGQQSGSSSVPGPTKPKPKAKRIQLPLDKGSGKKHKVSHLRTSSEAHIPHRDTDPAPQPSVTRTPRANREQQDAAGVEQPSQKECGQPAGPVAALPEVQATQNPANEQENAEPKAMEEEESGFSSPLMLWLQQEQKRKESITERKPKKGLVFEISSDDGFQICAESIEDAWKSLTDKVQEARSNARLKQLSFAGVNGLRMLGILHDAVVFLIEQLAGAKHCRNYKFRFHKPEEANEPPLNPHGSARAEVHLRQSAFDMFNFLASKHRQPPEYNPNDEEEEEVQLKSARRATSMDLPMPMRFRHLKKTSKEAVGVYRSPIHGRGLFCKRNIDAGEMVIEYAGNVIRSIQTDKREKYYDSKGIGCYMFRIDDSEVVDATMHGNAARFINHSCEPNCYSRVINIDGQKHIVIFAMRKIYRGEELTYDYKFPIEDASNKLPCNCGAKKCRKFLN

- t1/2 [1]: 0.9 h
- IC50 [5]: 25 nM
- Ratio [6]: > 90
SMILES: N#Cc1cc2cc(CN3CCC(Nc4ncnc5sc(CC(F)(F)F)cc45)CC3)ccc2n1CC(N)=O
- GI50 [2]: 25000 nM
- GI50 [3]: 780 nM
- RatioGI50 [4]: 32

- t1/2 [1]: 0.917 h
- Cmax [7]: 101 ng/mL
- AUC [8]: 16235 ng·h/mL
- clearance [9]: 15 mL/min/kg
- F [10]: 1%
- AUC [11]: 383 ng·h/mL
- IC50 [5]: 12 nM
- Tmax [12]: 2 h
- t1/2 [13]: 1.4 h
- Vdss [14]: 1.837 L/kg
SMILES: COc1cc2c(cc(C#N)n2Cc2cn[nH]c2)c(C)c1CN1CCC(Nc2ncnc3sc(CC(F)(F)F)cc23)CC1
- GI50 [2]: 4200 nM
- GI50 [3]: 180 nM
- RatioGI50 [4]: 23

- inhibition [15]: Active
- Tmax [16]: 2 h
- Cmax [17]: 4572 ng/mL
- Vdss [18]: 2.347 L/kg
- AUC [19]: 17897 ng·h/mL
- inhibition [20]: Active
- inhibition [21]: Active
- t1/2 [22]: 1.6 h
- F [23]: 51%
- GI50 [24]: > 6000 nM
- inhibition [25]: Active
- IC50 [5]: 21 nM
- GI50 [26]: 268 nM
- Drug metabolism [27]: metabolite_detected
- AUC [29]: 18090 ng·h/mL
- inhibition [30]: Active
- clearance [32]: 14 mL/min/kg
- inhibition [33]: 50%
- GI50 [34]: 175 nM
- Kd [35]: 6.5 nM
SMILES: N#Cc1cc2cc(CN3CCC(Nc4ncnc5sc(CC(F)(F)F)cc45)CC3)c(O)cc2n1Cc1cn[nH]c1
- GI50 [2]: 9000 nM
- GI50 [3]: 83 nM
- RatioGI50 [4]: 108
- inhibition in vivo at 45 mg/kg [28]: 80%
- Activity [31]: < 10%
